Results as given in ChEMBL document CHEMBL2203173 (J Med Chem, 2012).

Tests used:
Mus musculus [1] = assay: Toxicity in BALB/c nu/nu mouse xenografted with human DMS53 cells assessed as change in liver histology at 10 mg/kg, po administered for 3 times a week measured after 20 days; format: organism-based, DMS-53; design: dose 10 mg/kg, route oral; details: in vivo, 480 h
In short: (§1)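 Nude mice bearing DMS-53 xenografts gavaged 3 times/week for 20 days, vehicle 30% propylene glycol/saline, vehicle controls, n = 6-11 mice/condition. Sacrifice on day 20. Organ weights and hematological indices recorded. Spleen, kidney, liver, heart, lungs and brain examined histologically, hearts stained with Gomori Trichrome for fibrosis.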

Mus musculus [2] = assay: Cardiotoxicity in human DMS53 cells xenografted BALB/c nu/nu mouse at 10 mg/kg, po administered for 3 times a week measured after 20 days; format: toxicity, organism-based, DMS-53; design: dose 10 mg/kg, route oral; details: in vivo, 480 h
In short: (§2)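 DMS-53 xenograft nude mice given oral gavage 3 times/week in 30% propylene glycol/saline for 20 days. Heart sections taken after 20 days were stained with Gomori Trichrome for fibrosis and viewed at 100×. Other organs were examined histologically.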

Mus musculus [3] = assay: Toxicity in BALB/c nu/nu mouse xenografted with human DMS53 cells assessed as change in heart weight at 10 mg/kg, po administered for 3 times a week measured after 20 days; format: organism-based, DMS-53; design: dose 10 mg/kg, route oral; details: in vivo, 480 h; in short: as §1
Mus musculus [4] = assay: Toxicity in BALB/c nu/nu mouse xenografted with human DMS53 cells assessed as change in lungs histology at 20 mg/kg, po administered for 3 times a week measured after 20 days; format: organism-based, DMS-53; design: dose 20 mg/kg, route oral; details: in vivo, 480 h; in short: as §1
Mus musculus [5] = assay: Toxicity in BALB/c nu/nu mouse xenografted with human DMS53 cells assessed as change in lungs histology at 10 mg/kg, po administered for 3 times a week measured after 20 days; format: organism-based, DMS-53; design: dose 10 mg/kg, route oral; details: in vivo, 480 h; in short: as §1
Mus musculus [6] = assay: Cardiotoxicity in human DMS53 cells xenografted BALB/c nu/nu mouse at 20 mg/kg, po administered for 3 times a week measured after 20 days; format: toxicity, organism-based, DMS-53; design: dose 20 mg/kg, route oral; details: in vivo, 480 h; in short: as §2
Mus musculus [7] = assay: Toxicity in BALB/c nu/nu mouse xenografted with human DMS53 cells assessed as change in spleen histology at 7.5 mg/kg, po administered for 3 times a week measured after 20 days; format: organism-based, DMS-53; design: dose 7.5 mg/kg, route oral; details: in vivo, 480 h
In short: (§3)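 DMS-53 xenograft nude mice were gavaged 3 times/week in 30% propylene glycol/saline vehicle for 20 days and then sacrificed. Organ weights and histology of spleen, kidney, liver, heart, lungs and brain were compared with vehicle controls. n = 6-11 mice/condition.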

Mus musculus [8] = assay: Toxicity in BALB/c nu/nu mouse xenografted with human DMS53 cells assessed as change in liver histology at 7.5 mg/kg, po administered for 3 times a week measured after 20 days; format: organism-based, DMS-53; design: dose 7.5 mg/kg, route oral; details: in vivo, 480 h; in short: as §1
Mus musculus [9] = assay: Toxicity in BALB/c nu/nu mouse xenografted with human DMS53 cells assessed as change in hematocrit level at 10 mg/kg, po administered for 3 times a week measured after 20 days; format: organism-based, DMS-53; design: dose 10 mg/kg, route oral; details: in vivo, 480 h; in short: as §1
Mus musculus [10] = assay: Toxicity in BALB/c nu/nu mouse xenografted with human DMS53 cells assessed as cardiac fibrosis at 7.5 mg/kg, po administered for 3 times a week measured after 20 days using Gomori Trichrome stain; format: organism-based, Heart, DMS-53; design: dose 7.5 mg/kg, route oral; details: in vivo, 480 h; in short: as §2
Mus musculus [11] = assay: Toxicity in BALB/c nu/nu mouse xenografted with human DMS53 cells assessed as change in spleen histology at 20 mg/kg, po administered for 3 times a week measured after 20 days; format: organism-based, DMS-53; design: dose 20 mg/kg, route oral; details: in vivo, 480 h; in short: as §3
Mus musculus [12] = assay: Toxicity in BALB/c nu/nu mouse xenografted with human DMS53 cells assessed as change in spleen histology at 10 mg/kg, po administered for 3 times a week measured after 20 days; format: organism-based, DMS-53; design: dose 10 mg/kg, route oral; details: in vivo, 480 h; in short: as §3
Mus musculus [13] = assay: Toxicity in BALB/c nu/nu mouse xenografted with human DMS53 cells assessed as change in brain histology at 20 mg/kg, po administered for 3 times a week measured after 20 days; format: organism-based, DMS-53; design: dose 20 mg/kg, route oral; details: in vivo, 480 h; in short: as §1
Mus musculus [14] = assay: Toxicity in BALB/c nu/nu mouse xenografted with human DMS53 cells assessed as cardiac fibrosis at 20 mg/kg, po administered for 3 times a week measured after 20 days using Gomori Trichrome stain; format: organism-based, Heart, DMS-53; design: dose 20 mg/kg, route oral; details: in vivo, 480 h; in short: as §2
Mus musculus [15] = assay: Toxicity in BALB/c nu/nu mouse xenografted with human DMS53 cells assessed as change in spleen weight at 10 mg/kg, po administered for 3 times a week measured after 20 days; format: organism-based, DMS-53; design: dose 10 mg/kg, route oral; details: in vivo, 480 h; in short: as §3
[16] = Toxicity in po dosed BALB/c nu/nu mouse xenografted with human DMS53 cells measured for 28 days; format: organism-based, DMS-53; details: in vivo
In short: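 Oral dose-range-finding study to set the maximum tolerated dose in nude mice bearing DMS-53 tumors, with dosing over a 28-day treatment period.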

Mus musculus [17] = assay: Toxicity in BALB/c nu/nu mouse xenografted with human DMS53 cells assessed as change in brain histology at 7.5 mg/kg, po administered for 3 times a week measured after 20 days; format: organism-based, DMS-53; design: dose 7.5 mg/kg, route oral; details: in vivo, 480 h; in short: as §1
Mus musculus [18] = assay: Toxicity in BALB/c nu/nu mouse xenografted with human DMS53 cells assessed as change in brain histology at 10 mg/kg, po administered for 3 times a week measured after 20 days; format: organism-based, DMS-53; design: dose 10 mg/kg, route oral; details: in vivo, 480 h; in short: as §1
Mus musculus [19] = assay: Toxicity in BALB/c nu/nu mouse xenografted with human DMS53 cells assessed as cardiac fibrosis at 10 mg/kg, po administered for 3 times a week measured after 20 days using Gomori Trichrome stain; format: organism-based, Heart, DMS-53; design: dose 10 mg/kg, route oral; details: in vivo, 480 h; in short: as §2
MRC5 = assay: Antiproliferative activity at human MRC5 cells after 72 hrs by MTT assay; format: functional, cell-based; details: MRC5, 72 h
DMS-53 = assay: Antiproliferative activity at human DMS53 cells after 72 hrs by MTT assay; format: functional, cell-based; details: Homo sapiens, DMS-53, 72 h
A549 = assay: Antiproliferative activity at human A549 cells after 72 hrs by MTT assay; format: functional, cell-based
Mus musculus [20] = assay: Toxicity in BALB/c nu/nu mouse xenografted with human DMS53 cells assessed as change in kidney histology at 20 mg/kg, po administered for 3 times a week measured after 20 days; format: organism-based, DMS-53; design: dose 20 mg/kg, route oral; details: in vivo, 480 h; in short: as §1
Mus musculus [21] = assay: Toxicity in BALB/c nu/nu mouse xenografted with human DMS53 cells assessed as change in heart histology at 7.5 mg/kg, po administered for 3 times a week measured after 20 days; format: organism-based, DMS-53; design: dose 7.5 mg/kg, route oral; details: in vivo, 480 h; in short: as §1
Mus musculus [22] = assay: Toxicity in BALB/c nu/nu mouse xenografted with human DMS53 cells assessed as change in lungs histology at 7.5 mg/kg, po administered for 3 times a week measured after 20 days; format: organism-based, DMS-53; design: dose 7.5 mg/kg, route oral; details: in vivo, 480 h; in short: as §3
Mus musculus [23] = assay: Toxicity in BALB/c nu/nu mouse xenografted with human DMS53 cells assessed as change in heart histology at 20 mg/kg, po administered for 3 times a week measured after 20 days; format: organism-based, DMS-53; design: dose 20 mg/kg, route oral; details: in vivo, 480 h; in short: as §1
Mus musculus [24] = assay: Toxicity in BALB/c nu/nu mouse xenografted with human DMS53 cells assessed as change in hemoglobin level at 10 mg/kg, po administered for 3 times a week measured after 20 days; format: organism-based, DMS-53; design: dose 10 mg/kg, route oral; details: in vivo, 480 h; in short: as §1
Mus musculus [25] = assay: Toxicity in BALB/c nu/nu mouse xenografted with human DMS53 cells assessed as change in kidney histology at 10 mg/kg, po administered for 3 times a week measured after 20 days; format: organism-based, DMS-53; design: dose 10 mg/kg, route oral; details: in vivo, 480 h; in short: as §1
Mus musculus [26] = assay: Toxicity in BALB/c nu/nu mouse xenografted with human DMS53 cells assessed as change in liver histology at 20 mg/kg, po administered for 3 times a week measured after 20 days; format: organism-based, DMS-53; design: dose 20 mg/kg, route oral; details: in vivo, 480 h; in short: as §1
Mus musculus [27] = assay: Cardiotoxicity in BALB/c nu/nu mouse xenografted with human DMS53 cells at 7.5 mg/kg, po administered for 3 times a week measured after 20 days; format: toxicity, organism-based, DMS-53; design: dose 7.5 mg/kg, route oral; details: in vivo, 480 h; in short: as §2
Mus musculus [28] = assay: Toxicity in BALB/c nu/nu mouse xenografted with human DMS53 cells assessed as change in heart histology at 10 mg/kg, po administered for 3 times a week measured after 20 days; format: organism-based, DMS-53; design: dose 10 mg/kg, route oral; details: in vivo, 480 h; in short: as §1

Structure (SMILES)	Activity (Mus musculus [1])	Activity (Mus musculus [2])	Activity (Mus musculus [3])	Activity (Mus musculus [4])	Activity (Mus musculus [5])	Activity (Mus musculus [6])	Activity (Mus musculus [7])	Activity (Mus musculus [8])	Activity (Mus musculus [9])	Activity (Mus musculus [10])	Activity (Mus musculus [11])	Activity (Mus musculus [12])	Activity (Mus musculus [13])	Activity (Mus musculus [14])	Activity (Mus musculus [15])	MTD at 672 h [16]	Activity (Mus musculus [17])	Activity (Mus musculus [18])	Activity (Mus musculus [19])	IC50 (MRC5)	further results
CN(C(=S)NN=C(c1ccccn1)c1ccccn1)C1CCCCC1.Cl	Non-toxic	Non-toxic	Non-toxic	Non-toxic	Non-toxic	Non-toxic	Non-toxic	Non-toxic	Non-toxic	Non-toxic	Non-toxic	Non-toxic	Non-toxic	Non-toxic	Non-toxic	20 mg/kg	Non-toxic	Non-toxic	Non-toxic	> 10000 nM	IC50 (DMS-53): 7 nM; IC50 (A549; Homo sapiens, A549, 72 h): 4 nM; Activity (Mus musculus [20]): Non-toxic; Activity (Mus musculus [21]): Non-toxic; Activity (Mus musculus [22]): Non-toxic; Activity (Mus musculus [23]): Non-toxic; Activity (Mus musculus [24]): Non-toxic; Activity (Mus musculus [25]): Non-toxic; Activity (Mus musculus [26]): Non-toxic; Activity (Mus musculus [27]): Non-toxic; Activity (Mus musculus [28]): Non-toxic
CCN(C)C(=S)NN=C(c1ccccn1)c1ccccn1.Cl	Non-toxic	Non-toxic	Toxic	Non-toxic	Non-toxic	Non-toxic	Non-toxic	Non-toxic	Toxic	Non-toxic	Non-toxic	Non-toxic	Non-toxic	Non-toxic	Non-toxic	10 mg/kg	Non-toxic	Non-toxic	Non-toxic	> 10000 nM	IC50 (DMS-53): 6 nM; IC50 (A549; a549): 1 nM; Activity (Mus musculus [20]): Non-toxic; Activity (Mus musculus [21]): Non-toxic; Activity (Mus musculus [22]): Non-toxic; Activity (Mus musculus [23]): Non-toxic; Activity (Mus musculus [24]): Toxic; Activity (Mus musculus [25]): Non-toxic; Activity (Mus musculus [26]): Non-toxic; Activity (Mus musculus [27]): Non-toxic; Activity (Mus musculus [28]): Non-toxic
